Source: ChEMBL document CHEMBL3627695, “1-Benzyl-2-methyl-3-indolylmethylene barbituric acid derivatives: Anti-cancer agents that target nucleophosmin 1 (NPM1)” (Bioorg Med Chem, 2015)
Active and inactive are the calls of the source. No cut-off for these calls is given here.

How the values were obtained:
OCI-AML-3 = assay: (§1) Anticancer activity against human OCI-AML3 cells expressing mutant NPM1 assessed as apoptosis for 48 hrs by annexin-V and TO-PRO3 staining based flow cytometry; format: functional, cell-based
Method in brief: (§2)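 OCI-AML3 cells (NPM1c+) in logarithmic growth, passaged 2–3 times weekly. Cells were exposed to the indicated compound concentrations for 48 hr, then stained with annexin V and TO-PRO 3. Percent apoptotic cells was read by flow cytometry. AP50 is the concentration at which 50% of cells undergo apoptosis.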

CCRF-CEM = assay: Anticancer activity against human CCRF-CEM cells after 48 hrs by sulforhodamine B assay; format: functional
Method in brief: (§3)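 NCI-60 human tumour cell line panel. Compounds dissolved in DMSO/H2O and tested at five 10-fold dilutions (10⁻⁴ M to 10⁻⁸ M) for 48 hr. GI50 is the molar concentration giving 50% reduction in net cell growth relative to cell numbers on day 0.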

HL-60(TB) = assay: Anticancer activity against human HL-60(TB) cells after 48 hrs by sulforhodamine B assay; format: functional; conditions: HL-60, 48 h; method in brief: as §3
K562 = assay: Anticancer activity against human K562 cells after 48 hrs by sulforhodamine B assay; format: functional; conditions: K562, 48 h; method in brief: as §3
[1] = Anticancer activity against human MOLT4 cells after 48 hrs by sulforhodamine B assay; format: functional; conditions: MOLT-4, 48 h; method in brief: as §3
[2] = Anticancer activity against human RPMI8226 cells after 48 hrs by sulforhodamine B assay; format: functional; conditions: RPMI-8226, 48 h; method in brief: as §3
SR = assay: Anticancer activity against human SR cells after 48 hrs by sulforhodamine B assay; format: functional
Method in brief: (§4)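 NCI-60 panel protocol. Compounds were dissolved in DMSO/H2O and tested at five 10-fold concentrations (10⁻⁴ to 10⁻⁸ M) with 48 hr incubation. GI50 is the molar concentration giving a 50% reduction in net cell growth relative to cell numbers on day 0.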

A549 = assay: Anticancer activity against human A549/ATCC cells after 48 hrs by sulforhodamine B assay; format: functional; conditions: A549, 48 h; method in brief: as §3
HOP-62 = assay: Anticancer activity against human HOP62 cells after 48 hrs by sulforhodamine B assay; format: functional; conditions: HOP-62, 48 h; method in brief: as §3
[3] = Anticancer activity against human HOP92 cells after 48 hrs by sulforhodamine B assay; format: functional; conditions: HOP-92, 48 h; method in brief: as §3
NCI-H226 = assay: Anticancer activity against human NCI-H226 cells after 48 hrs by sulforhodamine B assay; format: functional; conditions: NCI-H226, 48 h; method in brief: as §3
NCI-H322M = assay: Anticancer activity against human NCI-H322M cells after 48 hrs by sulforhodamine B assay; format: functional; method in brief: as §3
NCI-H460 = assay: Anticancer activity against human NCI-H460 cells after 48 hrs by sulforhodamine B assay; format: functional; conditions: NCI-H460, 48 h; method in brief: as §3
NCI-H522 = assay: Anticancer activity against human NCI-H522 cells after 48 hrs by sulforhodamine B assay; format: functional; conditions: NCI-H522, 48 h; method in brief: as §3
[4] = Anticancer activity against human COLO205 cells after 48 hrs by sulforhodamine B assay; format: functional; conditions: COLO 205, 48 h; method in brief: as §3
[5] = Anticancer activity against human HCC2998 cells after 48 hrs by sulforhodamine B assay; format: functional; conditions: HCC 2998, 48 h; method in brief: as §3
HCT-116 = assay: Anticancer activity against human HCT116 cells after 48 hrs by sulforhodamine B assay; format: functional; conditions: HCT-116, 48 h; method in brief: as §3
HCT-15 = assay: Anticancer activity against human HCT15 cells after 48 hrs by sulforhodamine B assay; format: functional; conditions: HCT-15, 48 h; method in brief: as §3
HT-29 = assay: Anticancer activity against human HT-29 cells after 48 hrs by sulforhodamine B assay; format: functional; conditions: HT-29, 48 h; method in brief: as §3
KM12 = assay: Anticancer activity against human KM12 cells after 48 hrs by sulforhodamine B assay; format: functional; conditions: KM12, 48 h; method in brief: as §3
SW-620 = assay: Anticancer activity against human SW620 cells after 48 hrs by sulforhodamine B assay; format: functional; conditions: SW-620, 48 h; method in brief: as §4
SF-268 = assay: Anticancer activity against human SF268 cells after 48 hrs by sulforhodamine B assay; format: functional; conditions: SF-268, 48 h; method in brief: as §3
[6] = Anticancer activity against human SF295 cells after 48 hrs by sulforhodamine B assay; format: functional; conditions: SF-295, 48 h; method in brief: as §3
[7] = Anticancer activity against human SF539 cells after 48 hrs by sulforhodamine B assay; format: functional; conditions: SF-539, 48 h; method in brief: as §3
SNB-19 = assay: Anticancer activity against human SNB19 cells after 48 hrs by sulforhodamine B assay; format: functional; conditions: SNB-19, 48 h; method in brief: as §3
SNB-75 = assay: Anticancer activity against human SNB75 cells after 48 hrs by sulforhodamine B assay; format: functional; conditions: SNB-75, 48 h; method in brief: as §3
U-251 = assay: Anticancer activity against human U251 cells after 48 hrs by sulforhodamine B assay; format: functional; conditions: U-251, 48 h; method in brief: as §4
[8] = Anticancer activity against human LOXIMVI cells after 48 hrs by sulforhodamine B assay; format: functional; conditions: LOX IMVI; method in brief: as §3
Malme-3M = assay: Anticancer activity against human MALME-3M cells after 48 hrs by sulforhodamine B assay; format: functional; method in brief: as §3
M14 = assay: Anticancer activity against human M14 cells after 48 hrs by sulforhodamine B assay; format: functional; conditions: M14, 48 h; method in brief: as §3
MDA-MB-435 = assay: Anticancer activity against human MDA-MB-435 cells after 48 hrs by sulforhodamine B assay; format: functional; conditions: MDA-MB-435, 48 h; method in brief: as §3
SK-MEL-2 = assay: Anticancer activity against human SK-MEL-2 cells after 48 hrs by sulforhodamine B assay; format: functional; conditions: SK-MEL-2, 48 h; method in brief: as §3
SK-MEL-28 = assay: Anticancer activity against human SK-MEL-28 cells after 48 hrs by sulforhodamine B assay; format: functional; conditions: SK-MEL-28, 48 h; method in brief: as §3
SK-MEL-5 = assay: Anticancer activity against human SK-MEL-5 cells after 48 hrs by sulforhodamine B assay; format: functional; conditions: SK-MEL-5, 48 h; method in brief: as §3
UACC-257 = assay: Anticancer activity against human UACC257 cells after 48 hrs by sulforhodamine B assay; format: functional; conditions: UACC-257, 48 h; method in brief: as §4
IGROV-1 = assay: Anticancer activity against human IGROV1 cells after 48 hrs by sulforhodamine B assay; format: functional; conditions: IGROV-1, 48 h; method in brief: as §3
OVCAR-3 = assay: Anticancer activity against human OVCAR3 cells after 48 hrs by sulforhodamine B assay; format: functional; conditions: OVCAR-3, 48 h; method in brief: as §3
OVCAR-4 = assay: Anticancer activity against human OVCAR4 cells after 48 hrs by sulforhodamine B assay; format: functional; conditions: OVCAR-4, 48 h; method in brief: as §3
OVCAR-5 = assay: Anticancer activity against human OVCAR5 cells after 48 hrs by sulforhodamine B assay; format: functional; conditions: OVCAR-5, 48 h; method in brief: as §3
OVCAR-8 = assay: Anticancer activity against human OVCAR8 cells after 48 hrs by sulforhodamine B assay; format: functional; conditions: OVCAR-8, 48 h; method in brief: as §3
[9] = Anticancer activity against human NCI-ADR-RES cells after 48 hrs by sulforhodamine B assay; format: functional; method in brief: as §3
SK-OV-3 = assay: Anticancer activity against human SKOV3 cells after 48 hrs by sulforhodamine B assay; format: functional; conditions: SK-OV-3, 48 h; method in brief: as §3
786-0 = assay: Anticancer activity against human 786-0 cells after 48 hrs by sulforhodamine B assay; format: functional; conditions: 786-0, 48 h; method in brief: as §3
A498 = assay: Anticancer activity against human A498 cells after 48 hrs by sulforhodamine B assay; format: functional; conditions: A498, 48 h; method in brief: as §3
ACHN = assay: Anticancer activity against human ACHN cells after 48 hrs by sulforhodamine B assay; format: functional; method in brief: as §3
CAKI-1 = assay: Anticancer activity against human Caki1 cells after 48 hrs by sulforhodamine B assay; format: functional; conditions: CAKI-1, 48 h; method in brief: as §3
[10] = Anticancer activity against human RXF393 cells after 48 hrs by sulforhodamine B assay; format: functional; conditions: RXF 393, 48 h; method in brief: as §3
SN12C = assay: Anticancer activity against human SN12C cells after 48 hrs by sulforhodamine B assay; format: functional; method in brief: as §3
TK-10 = assay: Anticancer activity against human TK10 cells after 48 hrs by sulforhodamine B assay; format: functional; conditions: TK-10, 48 h; method in brief: as §4
UO-31 = assay: Anticancer activity against human UO31 cells after 48 hrs by sulforhodamine B assay; format: functional; conditions: UO-31, 48 h; method in brief: as §4
DU-145 = assay: Anticancer activity against human DU145 cells after 48 hrs by sulforhodamine B assay; format: functional; conditions: DU-145, 48 h; method in brief: as §3
MCF7 = assay: Anticancer activity against human MCF7 cells after 48 hrs by sulforhodamine B assay; format: functional; conditions: MCF7, 48 h; method in brief: as §3
MDA-MB-231 = assay: Anticancer activity against human MDA-MB-231 cells after 48 hrs by sulforhodamine B assay; format: functional; conditions: MDA-MB-231, 48 h; method in brief: as §3
[11] = Anticancer activity against human Hs 578T cells after 48 hrs by sulforhodamine B assay; format: functional; method in brief: as §3
BT-549 = assay: Anticancer activity against human BT549 cells after 48 hrs by sulforhodamine B assay; format: functional; conditions: BT-549, 48 h; method in brief: as §3
T47D = assay: Anticancer activity against human T47D cells after 48 hrs by sulforhodamine B assay; format: functional; method in brief: as §4
MDA-MB-468 = assay: Anticancer activity against human MDA-MB-468 cells after 48 hrs by sulforhodamine B assay; format: functional; conditions: MDA-MB-468, 48 h; method in brief: as §3
[12] = as §1; format: functional, cell-based; conditions: OCI-AML-3, 48 h; method in brief: as §2

## Cc1c(C=C2C(=O)NC(=O)NC2=O)c2ccccc2n1Cc1ccc(Br)cc1
OCI-AML-3
  Activity: inactive

## Cc1c(C=C2C(=O)NC(=O)NC2=O)c2ccccc2n1Cc1ccc(C#N)cc1
OCI-AML-3
  Activity: inactive

## Cc1c(C=C2C(=O)NC(=S)NC2=O)c2ccccc2n1Cc1ccc(C#N)cc1
CCRF-CEM
  GI50: 0.84 µM
HL-60(TB)
  GI50: 1.08 µM
K562
  GI50: 1.77 µM
[1]
  GI50: 1.82 µM
[2]
  GI50: 0.57 µM
SR
  GI50: 0.56 µM
A549
  GI50: 2.48 µM
HOP-62
  GI50: 1.96 µM
[3]
  GI50: 1.28 µM
NCI-H226
  GI50: 1.79 µM
NCI-H322M
  GI50: 1.93 µM
NCI-H460
  GI50: 2.01 µM
NCI-H522
  GI50: 1.75 µM
[4]
  GI50: 1.73 µM
[5]
  GI50: 1.79 µM
HCT-116
  GI50: 1.29 µM
HCT-15
  GI50: 1.74 µM
HT-29
  GI50: 1.76 µM
KM12
  GI50: 1.74 µM
SW-620
  GI50: 1.36 µM
SF-268
  GI50: 1.6 µM
[6]
  GI50: 1.88 µM
[7]
  GI50: 1.29 µM
SNB-19
  GI50: 1.77 µM
SNB-75
  GI50: 2.04 µM
U-251
  GI50: 1.61 µM
[8]
  GI50: 0.9 µM
Malme-3M
  GI50: 2.5 µM
M14
  GI50: 1.61 µM
MDA-MB-435
  GI50: 1.49 µM
SK-MEL-2
  GI50: 2.17 µM
SK-MEL-28
  GI50: 2.08 µM
SK-MEL-5
  GI50: 1.84 µM
UACC-257
  GI50: 1.67 µM
IGROV-1
  GI50: 1.61 µM
OVCAR-3
  GI50: 1.58 µM
OVCAR-4
  GI50: 1.59 µM
OVCAR-5
  GI50: 1.84 µM
OVCAR-8
  GI50: 1.32 µM
[9]
  GI50: 3.83 µM
SK-OV-3
  GI50: 2.98 µM
786-0
  GI50: 1.76 µM
A498
  GI50: 0.22 µM
ACHN
  GI50: 1.7 µM
CAKI-1
  GI50: 2.21 µM
[10]
  GI50: 1.53 µM
SN12C
  GI50: 1.4 µM
TK-10
  GI50: 1.37 µM
UO-31
  GI50: 1.46 µM
DU-145
  GI50: 1.71 µM
MCF7
  GI50: 1.28 µM
MDA-MB-231
  GI50: 1.64 µM
[11]
  GI50: 1.22 µM
BT-549
  GI50: 1.87 µM
T47D
  GI50: 2.54 µM
MDA-MB-468
  GI50: 0.38 µM
[12]
  AC50: 2.72 µM
